# Experimental data taken from ChEMBL document CHEMBL3588809, “Antioxidant and Anti-Inflammatory Phenolic Glycosides from Clematis tashiroi” (J Nat Prod, 2015).
# Active and inactive are the calls of the source. The calls are words filed in the database; no cut-off is given here.
# Assays:
# [1] = Antioxidant activity assessed as DPPH free radical scavenging activity at 100 ug/ml incubated for 30 mins by ELISA method; format: physicochemical; settings: 0.5 h
# Outline: (§1)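 Sample (120 μL, 10−100 μg/mL) mixed with 30 μL of 0.75 mM DPPH in methanol, shaken in the dark at room temperature for 30 min, absorbance read at 517 nm on a plate reader. Methanol negative control, α-tocopherol (10−40 μg/mL) positive control. ED50 taken as concentration scavenging 50% of DPPH radicals.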
# [2] = test system: RAW264.7; assay: Anti-inflammatory activity in mouse RAW264.7 cells assessed as inhibition of LPS-induced nitric oxide production at 20 ug/ml incubated for 24 hrs by Griess reagent based assay; format: functional, cell-based
# Outline: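 RAW 264.7 macrophages grown in DMEM with 5% heat-inactivated fetal calf serum at 37 °C, 5% CO2. Cells seeded at 2 × 10^5/well, treated with compound (DMSO stock diluted in PBS) together with LPS 1000 ng/mL for 24 h. Medium nitrite read with Griess reagent at 550 nm against NaNO2 standard curve; LPS-only NO set as 100%; triplicate; quercetin positive control.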
# [3] = Antioxidant activity assessed as DPPH free radical scavenging activity incubated for 30 mins by ELISA method; format: physicochemical; settings: 0.5 h; read-out: ED50 (the source's name); outline: as §1
# [4] = test system: RAW264.7; assay: Anti-inflammatory activity in mouse RAW264.7 cells assessed as inhibition of LPS-induced nitric oxide production incubated for 24 hrs by Griess reagent based assay; format: functional, cell-based; settings: RAW264.7, 24 h
# Outline: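 RAW 264.7 macrophages grown in DMEM with 5% heat-inactivated FCS at 37 °C, 5% CO2; plated at 2 × 10^5 cells/well and stimulated with LPS (1000 ng/mL) concurrently with test agents (DMSO stocks diluted in PBS) for 24 h. Nitrite in medium measured with Griess reagent at 550 nm against NaNO2 standard curve; LPS-only set as 100%; triplicates; IC50 reported.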
Structure (SMILES),Activity [1] [%],inhibition [2],EC50 [3] [µM],IC50 [4] [µM]
O=C(/C=C/c1ccc(O)c(O)c1)O[C@@H]1O[C@H](CO)[C@@H](O)[C@H](O)[C@H]1O,99.3,inactive,29.1,
O=C(/C=C/c1ccc(O[C@@H]2O[C@H](COC(=O)/C=C/c3ccc(O)c(O)c3)[C@@H](O)[C@H](O)[C@H]2O)c(O)c1)OC[C@H]1O[C@@H](Oc2cc(/C=C/c3ccc(O)c(O)c3)oc(=O)c2)[C@H](O)[C@@H](O)[C@@H]1O,98.8,inactive,17,
O=C(/C=C/c1ccc(O)c(O)c1)OC[C@H]1O[C@@H](Oc2cc(/C=C/C(=O)O[C@@H]3O[C@H](CO)[C@@H](O)[C@H](O)[C@H]3O)ccc2O)[C@H](O)[C@@H](O)[C@@H]1O,99.4,inactive,39.9,
COc1cc(/C=C/C(=O)OC[C@H]2O[C@@H](Oc3ccc(/C=C/C(=O)O[C@@H]4O[C@H](CO)[C@@H](O)[C@H](O)[C@H]4O)cc3O)[C@H](O)[C@@H](O)[C@@H]2O)ccc1O,74.8,inactive,87,
O=C(/C=C/c1ccc(O)c(O)c1)OC[C@H]1O[C@@H](Oc2ccc(/C=C/C(=O)O[C@@H]3O[C@H](CO)[C@@H](O)[C@H](O)[C@H]3O)cc2)[C@H](O)[C@@H](O)[C@@H]1O,99.7,inactive,47,
O=C(/C=C/c1ccc(O)c(O)c1)OC[C@H]1OC(O)[C@H](O)[C@@H](O)[C@@H]1O (some centres undefined),9.8,inactive,,
O=C(/C=C/c1ccc(O)cc1)OC[C@H]1OC(O)[C@H](O)[C@@H](O)[C@@H]1O (some centres undefined),5,inactive,,
O=c1c(O)c(-c2ccc(O)c(O)c2)oc2cc(O)cc(O)c12 [QUERCETIN],,,,1.8
O=C(/C=C/c1ccc(O)c(O)c1)OC[C@H]1O[C@@H](Oc2cc(/C=C/c3ccc(O)c(O)c3)oc(=O)c2)[C@H](O)[C@@H](O)[C@@H]1O,99,,13,14.9
O=C(/C=C/c1ccc(O)cc1)OC[C@H]1O[C@@H](Oc2ccc(/C=C/C(=O)O[C@@H]3O[C@H](CO)[C@@H](O)[C@H](O)[C@H]3O)cc2O)[C@H](O)[C@@H](O)[C@@H]1O,7.8,inactive,,
O=C(O)/C=C/c1ccc(O[C@@H]2O[C@H](CO)[C@@H](O)[C@H](O)[C@H]2O)c(O)c1,91.2,inactive,175,
O=C(/C=C/c1ccc(O)cc1)OC[C@H]1O[C@@H](Oc2cc(/C=C/C(=O)O[C@@H]3O[C@H](CO)[C@@H](O)[C@H](O)[C@H]3O)ccc2O)[C@H](O)[C@@H](O)[C@@H]1O,32.2,inactive,,
O=C(/C=C/c1ccc(O)c(O)c1)OC[C@H]1O[C@@H](Oc2ccc(/C=C/C(=O)O[C@@H]3O[C@H](CO)[C@@H](O)[C@H](O)[C@H]3O)cc2O)[C@H](O)[C@@H](O)[C@@H]1O,99.8,inactive,13.3,
Cc1c(C)c2c(c(C)c1O)CCC(C)(CCCC(C)CCCC(C)CCCC(C)C)O2 (racemic) [alpha-TOCHOPHEROL],,,27.8,
